Reference: ChEMBL document CHEMBL1132168, “Cycloalkanecarboxylic esters derived from lysergol, dihydrolysergol-I, and elymoclavine as partial agonists and antagonists at rat 5-HT2A receptors: pharmacological evidence that the indolo[4,3-fg]quinoline system of the ergolines is responsible for high 5-HT2A receptor affinity” (J Med Chem, 1999)
“And” between values parts separate entries of the source, which are not always exact repeats. Equal entries are not always repeated.

What was measured:
[1] = molecular target: 5-hydroxytryptamine receptor 1B (Homo sapiens, UniProt P28222); test: Affinity of compound towards 5-hydroxytryptamine 1B receptor in isolated guinea-pig iliac artery; format: functional, tissue-based, Cavia porcellus; conditions: target entry is the homologue from another species; read-out: pA2 (converted)
Summary of the method: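 Iliac artery segments (1–2 mm), resting force 5 mN. Krebs-Henseleit contained ketanserin 1 μM, mepyramine 0.3 μM, cimetidine 30 μM and cocaine 30 μM. […] Two 5-HT curves were run 80 min apart, the second after 45 min with compound.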

[2] = molecular target: T1, Adrenergic receptor alpha-1 (Rattus norvegicus, UniProt P15823+P23944+P43140); test: Ability to block alpha-1 adrenergic receptor-mediated contractions of rat aorta.; format: functional
T1 sequence (P15823 whole entry): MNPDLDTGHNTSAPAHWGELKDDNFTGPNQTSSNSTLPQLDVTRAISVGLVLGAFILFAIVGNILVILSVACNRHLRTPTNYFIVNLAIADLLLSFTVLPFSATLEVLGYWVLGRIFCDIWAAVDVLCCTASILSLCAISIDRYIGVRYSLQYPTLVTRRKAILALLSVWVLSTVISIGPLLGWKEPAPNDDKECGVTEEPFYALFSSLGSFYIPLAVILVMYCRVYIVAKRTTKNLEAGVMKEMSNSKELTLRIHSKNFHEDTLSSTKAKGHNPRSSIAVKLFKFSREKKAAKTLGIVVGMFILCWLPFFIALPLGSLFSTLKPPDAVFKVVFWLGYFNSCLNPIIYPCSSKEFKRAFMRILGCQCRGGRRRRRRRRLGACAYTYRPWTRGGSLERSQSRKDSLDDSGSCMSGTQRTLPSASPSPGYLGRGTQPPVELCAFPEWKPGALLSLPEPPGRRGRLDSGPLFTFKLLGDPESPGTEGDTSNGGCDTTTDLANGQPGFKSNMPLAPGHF
T1 sequence (P23944 whole entry): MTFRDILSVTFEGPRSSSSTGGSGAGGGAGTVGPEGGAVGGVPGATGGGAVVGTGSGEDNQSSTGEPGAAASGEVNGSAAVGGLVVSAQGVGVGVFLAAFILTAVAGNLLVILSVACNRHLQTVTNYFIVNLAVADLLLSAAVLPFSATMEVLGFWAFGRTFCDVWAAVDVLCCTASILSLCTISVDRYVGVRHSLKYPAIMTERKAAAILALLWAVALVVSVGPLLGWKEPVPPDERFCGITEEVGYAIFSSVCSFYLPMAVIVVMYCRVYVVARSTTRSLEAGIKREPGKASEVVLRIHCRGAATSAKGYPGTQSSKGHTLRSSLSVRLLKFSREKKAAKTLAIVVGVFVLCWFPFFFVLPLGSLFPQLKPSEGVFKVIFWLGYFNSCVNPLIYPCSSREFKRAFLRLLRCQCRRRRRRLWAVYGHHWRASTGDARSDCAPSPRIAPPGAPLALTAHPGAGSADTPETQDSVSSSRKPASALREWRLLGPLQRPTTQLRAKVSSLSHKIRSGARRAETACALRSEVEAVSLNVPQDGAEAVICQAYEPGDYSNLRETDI
T1 sequence (P43140 whole entry): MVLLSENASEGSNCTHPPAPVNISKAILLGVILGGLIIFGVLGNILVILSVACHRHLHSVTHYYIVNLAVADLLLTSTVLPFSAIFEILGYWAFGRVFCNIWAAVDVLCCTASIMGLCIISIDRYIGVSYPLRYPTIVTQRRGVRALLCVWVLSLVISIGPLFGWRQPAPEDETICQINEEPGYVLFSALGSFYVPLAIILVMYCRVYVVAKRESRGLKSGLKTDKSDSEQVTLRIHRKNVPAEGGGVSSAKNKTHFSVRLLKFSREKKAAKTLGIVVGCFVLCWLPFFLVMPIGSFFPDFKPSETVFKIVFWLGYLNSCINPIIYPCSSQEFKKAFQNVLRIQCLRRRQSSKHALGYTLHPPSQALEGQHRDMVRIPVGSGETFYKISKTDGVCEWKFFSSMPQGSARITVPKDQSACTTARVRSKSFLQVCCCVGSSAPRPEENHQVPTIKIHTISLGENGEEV
Summary of the method: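 Endothelium-denuded rat thoracic aorta rings (4–6 mm) in modified Krebs-Henseleit, 37 °C, 95% O2/5% CO2, with (R,S)-propranolol 1 μM. Resting force 20 mN. During 140 min equilibration, rings were stimulated twice with (R)-phenylephrine 100 nM. Two cumulative phenylephrine contraction curves were run, without and then with antagonist added 30 min before.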

[3] = molecular target: T2, 5-hydroxytryptamine receptor 2A (Rattus norvegicus, UniProt P14842); test: Blocking 5-HT2A receptor-mediated contractions of rat tail artery; format: functional, tissue-based; conditions: read-out: pA2 (converted)
Summary of the method: (§1)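 Endothelium-denuded rat ventral caudal artery segments (4–5 mm), isometric, resting force 5 mN. Segments were primed once with 5-HT 1 μM during 120 min equilibration. Prazosin 30 nM and cocaine 6 μM were present throughout. Two cumulative 5-HT curves were run 60 min apart, the second after 30–60 min with antagonist. pKP by Marano–Kaumann; pA2 by Schild or as apparent pA2. Mean ± SEM, n segments, ≥2 animals.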

[4] = Specificity towards 5-HT2A receptor to that of alpha-1 adrenoceptor.; format: functional
[5] = Specificity of compound towards 5-HT2A receptor to that of 5-HT1B receptor; format: functional
[6] = molecular target: T2, 5-hydroxytryptamine receptor 2A; test: Effectiveness of compound in blocking 5-hydroxytryptamine 2A receptor-mediated contractions of rat tail artery; format: functional, tissue-based; conditions: read-out: pA2 (converted); summary of the method: as §1
[7] = molecular target: 5-hydroxytryptamine receptor 2A (Rattus norvegicus) (UniProt P14842); test: Relative potency towards 5-HT2A receptor of rat tail artery; format: functional, tissue-based
Summary of the method: (§2)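 Endothelium-denuded rat caudal artery segments, resting force 5 mN, with prazosin 30 nM and cocaine 6 μM present. Two cumulative curves were run on each segment 60 min apart: first 5-HT, then the test agonist. pKP was taken from a Kenakin plot of equieffective 5-HT and agonist concentrations. Mean ± SEM from n segments, ≥2 animals.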

[8] = molecular target: T2, 5-hydroxytryptamine receptor 2A; test: Partial agonism at 5-HT2A receptor was evaluated in presence of ketanserin (3-10 nM) in isolated rat tail artery; format: functional, tissue-based; conditions: read-out: pA2 (converted)
Summary of the method: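 Rat caudal artery, endothelium removed, with prazosin 30 nM and cocaine 6 μM present. A 5-HT curve was followed after 60 min by a cumulative agonist curve, with ketanserin 3 nM added 30 min beforehand. The rightward shift was compared with that in control segments run without ketanserin.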

[9] = molecular target: 5-hydroxytryptamine receptor 2A (Rattus norvegicus) (UniProt P14842); conditions: Tail
[10] = molecular target: 5-hydroxytryptamine receptor 2A (Rattus norvegicus) (UniProt P14842); test: Intrinsic activity towards 5-HT2A receptor of rat tail artery; format: functional, tissue-based; summary of the method: as §2
[11] = molecular target: 5-hydroxytryptamine receptor 2A (Rattus norvegicus) (UniProt P14842); test: Effectiveness in blocking 5-HT2A receptor-mediated contractions of rat tail artery; format: functional, tissue-based; summary of the method: as §1

T2 sequence (P14842 whole entry): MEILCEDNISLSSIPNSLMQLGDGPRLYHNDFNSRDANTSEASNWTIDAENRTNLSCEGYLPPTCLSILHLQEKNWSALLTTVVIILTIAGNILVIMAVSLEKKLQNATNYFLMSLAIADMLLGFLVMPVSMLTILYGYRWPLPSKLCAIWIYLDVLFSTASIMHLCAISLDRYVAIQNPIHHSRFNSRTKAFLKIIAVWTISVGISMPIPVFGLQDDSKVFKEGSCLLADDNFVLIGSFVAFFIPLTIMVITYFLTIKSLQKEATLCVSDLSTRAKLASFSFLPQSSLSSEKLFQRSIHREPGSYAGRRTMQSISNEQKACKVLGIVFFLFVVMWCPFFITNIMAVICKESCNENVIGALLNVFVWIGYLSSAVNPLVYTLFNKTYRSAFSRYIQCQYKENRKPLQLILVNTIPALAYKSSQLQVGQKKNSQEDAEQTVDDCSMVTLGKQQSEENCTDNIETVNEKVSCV
Sequence of 5-hydroxytryptamine receptor 2A (Rattus norvegicus) (P14842 whole entry): as above
Sequence of 5-hydroxytryptamine receptor 1B (P28222 whole entry): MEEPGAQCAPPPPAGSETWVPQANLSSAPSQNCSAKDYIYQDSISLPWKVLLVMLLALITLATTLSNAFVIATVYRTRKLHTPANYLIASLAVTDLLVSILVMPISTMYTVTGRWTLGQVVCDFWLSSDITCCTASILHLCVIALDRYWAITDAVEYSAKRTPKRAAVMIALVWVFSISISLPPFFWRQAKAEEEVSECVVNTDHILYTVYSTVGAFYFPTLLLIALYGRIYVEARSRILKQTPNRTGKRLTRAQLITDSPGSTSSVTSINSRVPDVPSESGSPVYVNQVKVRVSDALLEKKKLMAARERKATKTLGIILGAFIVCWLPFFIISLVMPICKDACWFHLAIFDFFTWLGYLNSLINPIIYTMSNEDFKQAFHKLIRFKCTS

Row | SMILES | Kb [1] [nM] | pA2 [2] | Kb [3] [nM] | Specificity [4] | Specificity [5] | Kb [6] [nM] | Relative potency [7] [%] | Kb [8] [nM] | pKp [9] | Intrinsic activity [10] | pKp [11]
1 | CC(C)n1cc2c3c(cccc31)C1=C[C@@H](CO)CN(C)[C@@H]1C2.O=C(O)/C=C\C(=O)O | 209 | 6.05 | 0.708 | 1260 | 295 |  |  |  |  |  | 
2 | CC(C)n1cc2c3c(cccc31)[C@H]1C[C@@H](COC(=O)C3CC3)CN(C)[C@@H]1C2.O=C(O)/C=C\C(=O)O |  | 5.55 |  | 468 |  | 6.03 |  |  |  |  | 
3 | CC(C)n1cc2c3c(cccc31)[C@H]1C[C@@H](CO)CN(C)[C@@H]1C2.O=C(O)/C=C\C(=O)O | 1860 | 6.12 | 3.16 | 240 | 589 |  |  |  |  |  | 
4 | CN1C[C@H](COC(=O)C2CCCCC2)C=C2c3cccc4[nH]cc(c34)C[C@H]21.O=C(O)/C=C\C(=O)O |  | 5.05 |  | 68 |  |  | 49 | 0.661 | 6.88 | 0.18 | 6.92
5 | CN1C[C@H](COC(=O)C2CCC2)C=C2c3cccc4[nH]cc(c34)C[C@H]21.O=C(O)/C=C\C(=O)O |  | 5.52 |  | 174 |  |  | 185 | 0.741 |  | 0.13 | 7.76 and 7.36
6 | CC(C)n1cc2c3c(cccc31)C1=C[C@@H](COC(=O)C3CCCCCC3)CN(C)[C@@H]1C2.O=C(O)/C=C\C(=O)O |  | 4.93 |  | 661 |  | 17.8 |  |  |  |  | 
7 | CC(C)n1cc2c3c(cccc31)[C@H]1C=C(CO)CN(C)[C@@H]1C2.O=C(O)/C=C\C(=O)O | 851 | 5.69 | 0.724 | 2820 | 1180 |  |  |  |  |  | 
